LMPTP block = blocks human LMPTP phosphatase; P24666; recombinant LMPTP-A, OMFP fluorogenic substrate, fluorescence intensity; inhibition, % at 20 µM; 360,000 compounds, 0.22% hits;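 active = compounds that cut the enzyme signal by at least half of the control window in the single-dose screen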;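 note: plate controls were DMSO wells with enzyme plus substrate for no effect and substrate without enzyme for full effect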
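Buffer or medium: Bis-Tris pH 6.0, DTT, detergent; Assay system: LMPTP-A enzyme; Quantity: 0.625 nM enzyme; Detection: endpoint fluorescence intensity; Times: 50 min dark incubation at room temperature; Controls: substrate-only low control, DMSO enzyme-plus-substrate high control; Doses: single 20 µM dose; Read-out: percent inhibition versus substrate-only and uninhibited controls; Reagent: 400 µM OMFP.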
SUMO1 PPI mod = SUMO1-SIM interaction modulation; P63165; SUMO1 binding to a labelled peptide, TR-FRET, 1 h; inhibition, % at 20 µM; 360,000 compounds, 0.33% hits; AID 602429; in the data active = inhibition above about 37%
Scp-1 inhibitor = Scp-1 (human) phosphatase inhibition | Recombinant Scp1, phosphopeptide, malachite green phosphate absorbance | inhibition, % at 20 µM | 340,000 compounds, 0.88% hits;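 active = inhibition above about 50% at 20 µM, limit read from the data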;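 note: plate controls were DMSO wells with enzyme for no effect and wells lacking enzyme for full effect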
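Test system: SCP-1 phosphatase catalytic domain, residues 76-261; measured by: colorimetric phosphate reagent with accelerator and stabiliser, absorbance at 630 nm; timing: enzyme reaction 45 min at room temperature, colour 5 min, stabilisation 30 min; also added: Phosphorylated 17-residue peptide substrate; compound dosing: one concentration, 20 µM, with 1.0% DMSO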
HKDC1 inh = blocks human hexokinase HKDC1 activity; recombinant HKDC1, G6PDH/diaphorase resazurin coupled fluorescence; 340,000 compounds, 0.16% hits; inhibition, % at 20 µM;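 active = inhibition above about 35% when tested at 20 µM, limit read from the data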;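 note: plate controls were DMSO wells with enzyme for no effect and DMSO wells lacking enzyme for full effect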
Target sequence (Q2TB90 whole entry, looked up): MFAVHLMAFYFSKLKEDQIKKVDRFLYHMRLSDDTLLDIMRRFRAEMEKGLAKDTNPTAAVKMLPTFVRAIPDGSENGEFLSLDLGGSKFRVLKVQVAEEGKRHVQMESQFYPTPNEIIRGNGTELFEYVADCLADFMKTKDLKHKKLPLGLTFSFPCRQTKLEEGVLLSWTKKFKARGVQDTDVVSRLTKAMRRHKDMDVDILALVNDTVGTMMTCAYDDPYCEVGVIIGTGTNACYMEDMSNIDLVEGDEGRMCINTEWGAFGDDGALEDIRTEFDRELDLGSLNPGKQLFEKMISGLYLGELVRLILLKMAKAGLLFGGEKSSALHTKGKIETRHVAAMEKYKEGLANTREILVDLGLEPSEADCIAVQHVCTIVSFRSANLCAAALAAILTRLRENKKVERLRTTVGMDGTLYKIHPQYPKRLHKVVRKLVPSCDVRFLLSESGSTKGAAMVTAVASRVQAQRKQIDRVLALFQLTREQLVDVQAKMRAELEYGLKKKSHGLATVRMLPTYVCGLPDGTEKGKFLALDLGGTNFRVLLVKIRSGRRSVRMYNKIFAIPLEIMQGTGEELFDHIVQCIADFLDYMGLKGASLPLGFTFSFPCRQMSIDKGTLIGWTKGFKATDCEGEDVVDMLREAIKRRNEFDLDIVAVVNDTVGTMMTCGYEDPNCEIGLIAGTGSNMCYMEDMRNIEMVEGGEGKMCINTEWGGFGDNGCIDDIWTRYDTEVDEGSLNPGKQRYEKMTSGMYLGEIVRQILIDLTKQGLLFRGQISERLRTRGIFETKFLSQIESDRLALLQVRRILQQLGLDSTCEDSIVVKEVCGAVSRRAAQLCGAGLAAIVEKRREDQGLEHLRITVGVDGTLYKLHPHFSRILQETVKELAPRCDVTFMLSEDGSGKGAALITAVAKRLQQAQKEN
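Material – in-house recombinant HK5 (HKDC1) enzyme · Quantity – HKDC1 at 5 µg/mL · Buffer or medium – pH 8.0 Tris buffer with 10 mM MgCl2 · Reagent – glucose with 1 mM ATP · Dosing – single 20 µM dose · Times – reaction time 90 min, room temperature, protected from light · Technique – resorufin fluorescence at 613 nm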
DNMT1 inh = blocks human DNA methyltransferase DNMT1 | DNMT1 molecular beacon, Hinp1I cleavage, fluorescence | 360,000 compounds, 0.83% hits | AID 588458 | inhibition (reported as % activation of signal), % at 10 µM | P26358; in the data active = inhibition above about 50%
STEP inh = inhibitors of human striatal-enriched phosphatase STEP | inhibition, % at 20 µM | 360,000 compounds, 0.25% hits | recombinant STEP, OMFP fluorogenic substrate, fluorescence | AID 588621;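 active = inhibition at 20 µM, scaled per plate between control wells, above about 37%, limit read from the data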;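 note: 0% = DMSO with enzyme and substrate and 100% = substrate only without enzyme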
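Assay system: isolated STEP enzyme. Buffer or medium: pH 6.0 Bis-Tris with DTT and Tween 20. Also added: fluorogenic phosphatase substrate OMFP at 25 µM final. Dosing: 20 µM, 1% DMSO. Timing: 20 min reaction, room temperature, in the dark. Measured by: fluorescence intensity, excitation 480 nm, emission 540 nm. Evaluation: normalized % inhibition.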
* marks the source's active call; other numbers are inactive results; . = no result shown. An excerpt weighted towards active compounds, which were near 1.8% of everything screened.

SMILES	LMPTP block	SUMO1 PPI mod	Scp-1 inhibitor	HKDC1 inh	DNMT1 inh	STEP inh
COc1ccc(N=Cc2cc(Cc3ccccc3Cl)cc([N+](=O)[O-])c2O)cc1OC	1	-21	67*	14	-6	0
Cn1c(=O)n(C)c2cc(/C=N/NC(=O)c3cc4cc(Br)ccc4o3)ccc21	0	60*	26	-5	-10	9
Cc1c(N=Nc2c(-c3ccc([N+](=O)[O-])cc3)[nH]n(C(N)=S)c2=O)cccc1[N+](=O)[O-]	71*	22	93*	5	75*	82*
C/C(=N\Nc1cc(C)nc(-c2ccccc2)n1)c1cccc([N+](=O)[O-])c1	2	48*	-1	-3	10	-2
O=S1(=O)CC(N2CCN(Cc3ccccc3F)CC2)CN1Cc1cn(Cc2cccc(Cl)c2)nn1 (centres undefined)	-1	0	.	.	.	.
Cc1cc(N)ccc1N1CCCC1	68*	2	3	15	83*	24
O=C(Nc1nc2c(Br)cc(Br)cc2c(=O)s1)c1ccco1	16	5	93*	21	5	34
CC(=O)Oc1ccc(Cn2c(C)c(C(=O)NCc3cccc(C(F)(F)F)c3)sc2=O)cc1	1	0	.	.	0	-1
COc1ccccc1Cc1c(-c2ccco2)nc2c(C)cc(Br)cn12	1	6	.	.	62*	2
COc1cccc(CNS(=O)(=O)c2ccc3c(c2)N(C(C)=O)CCO3)c1	9	3	24	-2	24	42*
Cc1cc(N2CCN(C(c3ccnc4ccccc34)c3nnnn3-c3c(C)cccc3C)CC2)c2ccccc2n1 (centres undefined)	89*	4	.	.	.	.
Cc1cc(N2CCN(c3nc(-c4ccccc4)cs3)CC2)c2ccccc2n1	82*	-1	2	0	-8	5
O=C(COc1ccc2c(-c3ccccc3)cc(=O)oc2c1)Nc1cccnc1	11	23	-1	4	47	10
COC1=CC(=O)C(O)=C(CCCCCCC/C=C/CCCCCCCC2=C(O)C(=O)C=C(OC)C2=O)C1=O	69*	79*	88*	31	82*	10
Cc1ccc(-c2nn(-c3ccccc3)cc2/C=C2\SC(=S)N(CC(=O)O)C2=O)cc1	4	8	49	-9	7	14
CC(C1SC(=S)NC1=O)C1SC(=S)NC1=O (centres undefined)	68*	20	.	.	-6	2
O=C(O)c1cccc(-c2ccc(/C=C3/SC(=Nc4ccccc4)N(Cc4cccnc4)C3=O)o2)c1	1	82*	73*	21	23	11
C[C@H]1CN([C@@H](C)CO)C(=O)c2cc(C#Cc3ccccn3)cnc2O[C@@H]1CN(C)Cc1ccccc1	-1	6	.	.	4	1
c1ccc2c(-c3cccc4nccn34)cncc2c1	0	-13	.	.	-5	-4
CCc1nc2c(OCc3cccc(Cl)c3)cccn2c1N(C)C(=O)CC(C)C	1	-1	.	.	-3	2
O=C(/C=C/c1cccc([N+](=O)[O-])c1)c1ccc([N+](=O)[O-])o1	2	-22	-4	55*	31	4
CCc1nc2c(OCCC3CCCCC3)cccn2c1N(C)C(=O)c1ccc(C)cc1	16	12	.	.	0	5
Cc1noc(C)c1S(=O)(=O)Nc1ccc2c(c1)C(=O)N([C@H](C)CO)C[C@H](C)[C@@H](CN(C)C(=O)NC(C)C)O2	-3	13	85*	1	12	1
O=C1C(=Cc2ccc(Cl)cc2)Cc2ccccc21	3	6	.	.	.	.
Cc1ccc(-c2nn3c(C)nnc3s2)cc1NC(=O)c1ccc(-c2ccc(Cl)cc2Cl)o1	44	12	43	20	66*	93*
CCn1cc(C(=O)O)c(=O)c2cc(F)c(N3CCN(C(=S)NC(=O)c4cc(OC)cc(OC)c4)CC3)cc21	63*	12	7	-6	3	5
CCN(CC)C(=O)c1cccc(-c2csc(C(O)c3cccc(OC)c3)n2)c1 (centres undefined)	1	1	.	.	2	-1
CN(Cc1ccc(C(F)(F)F)cc1)C(=O)C1CC(=O)N(Cc2ccco2)C1 (centres undefined)	-1	5	3	-3	2	0
COc1ccc2cc(C(=O)Nc3ccccc3)sc(=O)c2c1OC	2	-10	36	2	6	8

Screens from PubChem.
